Data published in ChEMBL document CHEMBL1149142, “Synthesis, biological activity and molecular modeling of 6-benzylthioinosine analogues as subversive substrates of Toxoplasma gondii adenosine kinase” (2004).

Key:
[1] = Effect of compound on percent survival of human fibroblast cells in culture was determined at 25 uM; type: functional; details: read-out: Survival
Procedure, shortened: (§1)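 Uninfected human foreskin fibroblast monolayers (≤30 passages) in RPMI 1640 are attached for at least 24 h at 37 °C in 5% CO2. Compound is added at the same concentrations as in the parasite assay and incubated 48 h. MTT is added for 4 h, formazan is dissolved in DMSO, and absorbance is read at 540 nm; at least triplicates.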

[2] = system: Toxoplasma gondii; assay: Effect of compound on percent survival of wild type (RH) strain of Toxoplasma gondii grown in human fibroblast cells at 50 uM; type: functional
Procedure, shortened: (§2)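 Human foreskin fibroblast monolayers (≤30 passages) in RPMI 1640 are infected with tachyzoites at one parasite per cell in 3% FBS for 1 h, then washed, with FBS kept at 10%. Compound is added in 50% ethanol stock (2.5% ethanol final) and incubated 18 h. Medium is replaced with drug-free [5,6-3H]uracil (2 μCi/mL) for 6 h. TCA-precipitable radioactivity is counted; at least triplicates.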

[3] = system: Toxoplasma gondii; assay: Effect of compound on percent survival of wild type (RH) strain of Toxoplasma gondii grown in human fibroblast cells at 5 uM; type: functional; procedure, shortened: as §2
[4] = Effect of compound on percent survival of human fibroblast cells in culture was determined at 50 uM; type: functional; details: read-out: Survival; procedure, shortened: as §1
[5] = system: Toxoplasma gondii; assay: Effect of compound on percent survival of adenosine kinase deficient strain of Toxoplasma gondii (TgAKe-3) grown in human fibroblast cells at 5 uM; type: functional; procedure, shortened: as §2
[6] = system: Toxoplasma gondii; assay: Effect of compound on percent survival of wild type (RH) strain of Toxoplasma gondii grown in human fibroblast cells at 0 uM; type: functional; procedure, shortened: as §2
[7] = Effect of compound on percent survival of human fibroblast cells in culture was determined at 5 uM; type: functional; details: read-out: Survival; procedure, shortened: as §1
[8] = Effect of compound on percent survival of human fibroblast cells in culture was determined at 0 uM; type: functional; procedure, shortened: as §1
[9] = Effect of compound on percent survival of human fibroblast cells in culture was determined at 10 uM; type: functional; details: read-out: Survival; procedure, shortened: as §1
[10] = system: Toxoplasma gondii; assay: Effect of compound on percent survival of adenosine kinase deficient strain of Toxoplasma gondii (TgAKe-3) grown in human fibroblast cells at 0 uM; type: functional; procedure, shortened: as §2
[11] = system: Toxoplasma gondii; assay: Effect of compound on percent survival of adenosine kinase deficient strain of Toxoplasma gondii (TgAKe-3) grown in human fibroblast cells at 10 uM; type: functional; procedure, shortened: as §2
[12] = system: Toxoplasma gondii; assay: Effect of compound on percent survival of wild type (RH) strain of Toxoplasma gondii grown in human fibroblast cells at 10 uM; type: functional; procedure, shortened: as §2
[13] = system: Toxoplasma gondii; assay: Effect of compound on percent survival of wild type (RH) strain of Toxoplasma gondii grown in human fibroblast cells at 25 uM; type: functional; procedure, shortened: as §2
[14] = system: Toxoplasma gondii; assay: Effect of compound on percent survival of adenosine kinase deficient strain of Toxoplasma gondii (TgAKe-3) grown in human fibroblast cells at 50 uM; type: functional; procedure, shortened: as §2
[15] = system: Toxoplasma gondii; assay: Effect of compound on percent survival of adenosine kinase deficient strain of Toxoplasma gondii (TgAKe-3) grown in human fibroblast cells at 25 uM; type: functional; procedure, shortened: as §2
[16] = substrate: OC[C@H]1O[C@@H](n2cnc3c(SCc4ccccc4)ncnc32)[C@H](O)[C@@H]1O; assay: (§3) Binding affinity at Toxoplasma gondii adenosine kinase.
Procedure, shortened: (§4)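 Purified recombinant T. gondii adenosine kinase was expressed in E. coli BL21(DE3)pLysS and purified on two Q-Sepharose columns. The assay contained 50 mM Tris-Cl pH 7.4, 2.5 mM ATP, 5 mM MgCl2, 5 mM creatine phosphate, creatine kinase and 5 μM [8-14C]adenosine, with varied analogue concentrations. Incubation was at 37 °C, stopped by boiling. [14C]AMP was resolved by TLC. Apparent Ki from Dixon plots was taken as apparent Km.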

[17] = substrate: OC[C@H]1O[C@@H](n2cnc3c(SCc4ccc(OC(F)(F)F)cc4)ncnc32)[C@H](O)[C@@H]1O; assay: as §3; procedure, shortened: as §4
[18] = substrate: O=[N+]([O-])c1ccc(CSc2ncnc3c2ncn3[C@@H]2O[C@H](CO)[C@@H](O)[C@H]2O)cc1; assay: as §3; procedure, shortened: as §4
[19] = substrate: OC[C@H]1O[C@@H](n2cnc3c(SCc4ccccc4Cl)ncnc32)[C@H](O)[C@@H]1O; assay: as §3; procedure, shortened: as §4
[20] = substrate: Cc1cccc(CSc2ncnc3c2ncn3[C@@H]2O[C@H](CO)[C@@H](O)[C@H]2O)c1; assay: as §3; procedure, shortened: as §4
[21] = substrate: COC(=O)c1ccc(CSc2ncnc3c2ncn3[C@@H]2O[C@H](CO)[C@@H](O)[C@H]2O)cc1; assay: as §3; procedure, shortened: as §4
[22] = substrate: OC[C@H]1O[C@@H](n2cnc3c(SCc4cccc(C(F)(F)F)c4)ncnc32)[C@H](O)[C@@H]1O; assay: as §3; procedure, shortened: as §4
[23] = substrate: CC(C)(C)c1ccc(CSc2ncnc3c2ncn3[C@@H]2O[C@H](CO)[C@@H](O)[C@H]2O)cc1; assay: as §3; procedure, shortened: as §4
[24] = substrate: OC[C@H]1O[C@@H](n2cnc3c(SCc4ccc(Cl)c(Cl)c4)ncnc32)[C@H](O)[C@@H]1O; assay: as §3; procedure, shortened: as §4
[25] = substrate: Cc1cc(C)c(CSc2ncnc3c2ncn3[C@@H]2O[C@H](CO)[C@@H](O)[C@H]2O)c(C)c1; assay: as §3; procedure, shortened: as §4
[26] = substrate: O=[N+]([O-])c1cccc(CSc2ncnc3c2ncn3[C@@H]2O[C@H](CO)[C@@H](O)[C@H]2O)c1; assay: as §3; procedure, shortened: as §4
[27] = substrate: COc1ccc(CSc2ncnc3c2ncn3[C@@H]2O[C@H](CO)[C@@H](O)[C@H]2O)cc1; assay: as §3; procedure, shortened: as §4
[28] = substrate: OC[C@H]1O[C@@H](n2cnc3c(SCc4ccc(Cl)cc4)ncnc32)[C@H](O)[C@@H]1O; assay: as §3; procedure, shortened: as §4
[29] = substrate: Cc1ccccc1CSc1ncnc2c1ncn2[C@@H]1O[C@H](CO)[C@@H](O)[C@H]1O; assay: as §3; procedure, shortened: as §4
[30] = substrate: Nc1ncnc2c1ncn2[C@@H]1O[C@H](CO)[C@@H](O)[C@H]1O; assay: as §3; procedure, shortened: as §4
[31] = substrate: OC[C@H]1O[C@@H](n2cnc3c(SCc4ccc(Br)cc4)ncnc32)[C@H](O)[C@@H]1O; assay: as §3; procedure, shortened: as §4
[32] = substrate: OC[C@H]1O[C@@H](n2cnc3c(SCc4c(F)cccc4Cl)ncnc32)[C@H](O)[C@@H]1O; assay: as §3; procedure, shortened: as §4
[33] = substrate: OC[C@H]1O[C@@H](n2cnc3c(SCc4ccc(F)cc4)ncnc32)[C@H](O)[C@@H]1O; assay: as §3; procedure, shortened: as §4
[34] = substrate: Cc1ccc(CSc2ncnc3c2ncn3[C@@H]2O[C@H](CO)[C@@H](O)[C@H]2O)cc1; assay: as §3; procedure, shortened: as §4
[35] = substrate: OC[C@H]1O[C@@H](n2cnc3c(SCc4ccc(Cl)cc4Cl)ncnc32)[C@H](O)[C@@H]1O; assay: as §3; procedure, shortened: as §4
[36] = substrate: N#Cc1ccc(CSc2ncnc3c2ncn3[C@@H]2O[C@H](CO)[C@@H](O)[C@H]2O)cc1; assay: as §3; procedure, shortened: as §4

## OC[C@H]1O[C@@H](n2cnc3c(SCc4ccc(Cl)cc4Cl)ncnc32)[C@H](O)[C@@H]1O
[1]
  viability at 25 µM: 94%
[2]
  survival at 50 µM: 0%
[3]
  survival at 5 µM: 94.8%
[4]
  viability at 50 µM: 99.5%
[5]
  survival at 5 µM: 100%
[6]
  Survival: 100%
[7]
  viability at 5 µM: 98.1%
[8]
  Survival: 100%
[9]
  viability at 10 µM: 99.2%
[10]
  Survival: 100%
[11]
  survival at 10 µM: 100%
[12]
  survival at 10 µM: 79.1%
[13]
  survival at 25 µM: 34.5%
[14]
  survival at 50 µM: 100%
[15]
  survival at 25 µM: 100%

## OC[C@H]1O[C@@H](n2cnc3c(SCc4ccc(OC(F)(F)F)cc4)ncnc32)[C@H](O)[C@@H]1O
[1]
  viability at 25 µM: 97.4%
[2]
  survival at 50 µM: 44%
[3]
  survival at 5 µM: 93.1%
[4]
  viability at 50 µM: 98.6%
[5]
  survival at 5 µM: 100%
[6]
  Survival: 100%
[7]
  viability at 5 µM: 100%
[8]
  Survival: 100%
[9]
  viability at 10 µM: 99.9%
[10]
  Survival: 100%
[11]
  survival at 10 µM: 100%
[12]
  survival at 10 µM: 64.9%
[13]
  survival at 25 µM: 54.5%
[14]
  survival at 50 µM: 95.1%
[15]
  survival at 25 µM: 97.6%

## Nc1ccc(S(=O)(=O)Nc2ncccn2)cc1 [SULFADIAZINE]
[1]
  viability at 25 µM: 99.8%
[2]
  survival at 50 µM: 46.6%
[3]
  survival at 5 µM: 75.7%
[4]
  viability at 50 µM: 100%
[6]
  Survival: 100%
[7]
  viability at 5 µM: 98.2%
[8]
  Survival: 100%
[9]
  viability at 10 µM: 99.7%
[12]
  survival at 10 µM: 64.5%
[13]
  survival at 25 µM: 59.2%

## CCc1nc(N)nc(N)c1-c1ccc(Cl)cc1 [PYRIMETHAMINE]
[1]
  viability at 25 µM: 100%
[2]
  survival at 50 µM: 6.9%
[3]
  survival at 5 µM: 53.8%
[4]
  viability at 50 µM: 100%
[6]
  Survival: 100%
[7]
  viability at 5 µM: 100%
[8]
  Survival: 100%
[9]
  viability at 10 µM: 98.8%
[12]
  survival at 10 µM: 36.3%
[13]
  survival at 25 µM: 11.8%

## CC(C)(C)c1ccc(CSc2ncnc3c2ncn3[C@@H]2O[C@H](CO)[C@@H](O)[C@H]2O)cc1
[1]
  viability at 25 µM: 100%
[2]
  survival at 50 µM: 12.2%
[3]
  survival at 5 µM: 83.3%
[4]
  viability at 50 µM: 99.7%
[5]
  survival at 5 µM: 100%
[6]
  Survival: 100%
[7]
  viability at 5 µM: 97.4%
[8]
  Survival: 100%
[9]
  viability at 10 µM: 100%
[10]
  Survival: 100%
[11]
  survival at 10 µM: 100%
[12]
  survival at 10 µM: 71.7%
[13]
  survival at 25 µM: 47.2%
[14]
  survival at 50 µM: 100%
[15]
  survival at 25 µM: 100%

B1: Adenosine kinase (Toxoplasma gondii), Q9TVW2 (protein)
chain: MAVDSSNSATGPMRVFAIGNPILDLVAEVPSSFLDEFFLKRGDATLATPEQMRIYSTLDQFNPTSLPGGSALNSVRVVQKLLRKPGSAGYMGAIGDDPRGQVLKELCDKEGLATRFMVAPGQSTGVCAVLINEKERTLCTHLGACGSFRLPEDWTTFASGALIFYATAYTLTATPKNALEVAGYAHGIPNAIFTLNLSAPFCVELYKDAMQSLLLHTNILFGNEEEFAHLAKVHNLVAAEKTALSTANKEHAVEVCTGALRLLTAGQNTGATKLVVMTRGHNPVIAAEQTADGTVVVHEVGVPVVAAEKIVDTNGAGDAFVGGFLYALSQGKTVKQCIMCGNACAQDVIQHVGFSLSFTSLPC
[16]
  Km: 2.4 µM
[17]
  Km: 141 µM
[18]
  Km: 1.1 µM
[19]
  Km: 1.4 µM
[20]
  Km: 1.3 µM
[21]
  Km: 96.1 µM
[22]
  Km: 2.9 µM
[23]
  Km: 113 µM
[24]
  Km: 2.5 µM
[25]
  Km: 150 µM
[26]
  Km: 3 µM
[27]
  Km: 2.6 µM
[28]
  Km: 2.1 µM
[29]
  Km: 1.5 µM
[30]
  Km: 2.4 µM
[31]
  Km: 7.5 µM
[32]
  Km: 37.7 µM
[33]
  Km: 1.2 µM
[34]
  Km: 3.3 µM
[35]
  Km: 0.7 µM
[36]
  Km: 0.9 µM
